Data taken from ChEMBL document CHEMBL5104108, “Concise synthesis and biological activity evaluation of novel pyrazinyl-aryl urea derivatives against several cancer cell lines, which can especially induce T24 apoptotic and necroptotic cell death” (RSC Med Chem, 2022).
Calls of active or inactive are those of the source. No cut-off for these calls is given here.

Legend:
[1] = Cmax in Sprague-Dawley rat at 12 mg/kg, IG measured HPLC analysis; assay type: ADME, organism-based; design: dose 12 mg/kg, route ig; conditions: in vivo, po
[2] = tested on: T-24; assay: Down-regulation of VEGFR-1 mRNA expression in human T24 cells at 7.5 uM measured in presence of 25 uM apatinib by RT-PCR analysis; assay type: functional, cell-based
[3] = tested on: T-24; assay: Down-regulation of p-RIPK3 expression in human T24 cells at 7.5 to 10 uM measured in presence of 60 uM Nec-1 after 16 hrs by Western blot analysis; assay type: functional, cell-based; conditions: dose 7.5-10 µM
How it was run: (§1)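 T24 cells co-incubated 16 h with or without Nec-1 (60 μM). Lysates quantified by BCA, 40 μg protein resolved by SDS-PAGE, transferred to PVDF, probed with primary and peroxidase-conjugated secondary antibodies, detected by ECL. Band gray values normalized to β-actin loading control.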

[4] = tested on: T-24; assay: Up-regulation of p-RIPK1 expression in human T24 cells at 7.5 to 10 uM measured after 16 hrs by Western blot analysis; assay type: functional, cell-based; conditions: dose 7.5-10 µM
[5] = Absorption rate constant in Sprague-Dawley rat at 12 mg/kg, IG measured HPLC analysis; assay type: ADME, organism-based; conditions: in vivo, po
[6] = tested on: T-24; assay: Up-regulation of MLKL expression in human T24 cells at 2.5 to 7.5 uM measured by ELISA assay; assay type: functional, cell-based; conditions: dose 2.5-7.5 µM
How it was run: (§2)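 T24 cells pretreated, collected, diluted in PBS, counted and stored overnight at −20 °C. After membrane disruption, lysates centrifuged at 5000 × g for 5 min (4 °C). RIPK1, RIPK3 and MLKL levels then measured with ELISA kits.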

[7] = tested on: T-24; assay: Induction of apoptosis in human T24 cells assessed as increase in caspase-8 expression at 0 to 5 uM measured by Western blot analysis; assay type: functional, cell-based; conditions: dose 0-5 µM
How it was run: (§3)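 Apoptosis-related proteins measured by Western blot in T24 lysates: 40 μg protein per lane by SDS-PAGE, PVDF transfer, primary and peroxidase-linked secondary antibodies, ECL detection, densitometry of gray values with β-actin as loading control.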

[8] = tested on: HepG2; assay: Antiproliferative activity against human HepG2 cells measured after 48 hrs by MTT assay; assay type: functional, cell-based; conditions: HepG2, 48 h
How it was run: (§4)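 Cells seeded 5 × 10^3 per well, grown overnight at 37 °C, then exposed to compound at final 1–40 μM (1, 2.5, 5, 7.5, 10, 12.5, 15, 20, 30, 40 μM) for the stated period. MTT added, 4 h at 37 °C, formazan dissolved in DMSO, absorbance read. IC50 = concentration killing 50% of cells relative to untreated control; mean ± S.D. of four independent experiments.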

[9] = tested on: T-24; assay: Induction of apoptosis in human T24 cells assessed as increase in cleaved caspase-8 expression at 0 to 5 uM measured by Western blot analysis; assay type: functional, cell-based; conditions: dose 0-5 µM; how it was run: as §3
[10] = tested on: T-24; assay: Induction of necroptosis in human T24 cells assessed as viable cells at 7.5 uM and measured by trypan blue exclusion assay; assay type: functional; conditions: read-out: Activity
How it was run: (§5)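 T24 cells (2 × 10^5/well) exposed for 16 h with or without Nec-1 (60 μM), then stained with trypan blue. Viable and dead cells counted. Result given as % viable cells relative to untreated control.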

[11] = tested on: T-24; assay: Induction of necroptosis in human T24 cells assessed as viable cells at 12.5 uM and measured by trypan blue exclusion assay; assay type: functional; conditions: read-out: Activity; how it was run: as §5
[12] = tested on: T-24; assay: Up-regulation of RIPK1 expression in human T24 cells at 2.5 to 7.5 uM measured by ELISA assay; assay type: functional, cell-based; conditions: dose 2.5-7.5 µM; how it was run: as §2
[13] = tested on: T-24; assay: Down-regulation of VEGFR-2 mRNA expression in human T24 cells at 5 to 10 uM measured by RT-PCR analysis; assay type: functional, cell-based; conditions: dose 5-10 µM
[14] = tested on: T-24; assay: Antiproliferative activity against human T24 cells measured after 72 hrs by MTT assay; assay type: functional, cell-based; conditions: T-24, 72 h; how it was run: as §4
[15] = Clearance in Sprague-Dawley rat at 12 mg/kg, IG measured HPLC analysis; assay type: ADME, organism-based; conditions: in vivo, po
[16] = tested on: T-24; assay: Up-regulation of MLKL mRNA expression in human T24 cells at 7.5 to 12.5 uM measured by RT-PCR analysis; assay type: functional, cell-based; conditions: dose 7.5-12.5 µM
How it was run: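 Total T24 RNA extracted with TRIzol. RT-PCR normalized to GAPDH, relative expression by 2−ΔΔCt versus control. Incubation 16 h for RIPK1/RIPK3/MLKL. At least three independent experiments, each in triplicate.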

[17] = tested on: T-24; assay: Induction of necroptosis in human T24 cells assessed as viable cells at 10 uM and measured by trypan blue exclusion assay; assay type: functional; conditions: read-out: Activity; how it was run: as §5
[18] = tested on: T-24; assay: Up-regulation of RIPK3 expression in human T24 cells at 2.5 to 7.5 uM measured by ELISA assay; assay type: functional, cell-based; conditions: dose 2.5-7.5 µM; how it was run: as §2
[19] = tested on: T-24; assay: Induction of apoptosis in human T24 cells at 5 to 7.5 uM measured after 10 hrs by Hoechst 33342 and propidium iodide staining based flow cytometry analysis; assay type: functional, cell-based; conditions: dose 5-7.5 µM
[20] = tested on: T-24; assay: Up-regulation of RIPK1 expression in human T24 cells at 7.5 to 10 uM measured after 16 hrs by Western blot analysis; assay type: functional, cell-based; conditions: dose 7.5-10 µM
[21] = tested on: T-24; assay: Down-regulation of RIPK1 expression in human T24 cells at 7.5 to 10 uM measured in presence of 60 uM Nec-1 after 16 hrs by Western blot analysis; assay type: functional, cell-based; conditions: dose 7.5-10 µM; how it was run: as §1
[22] = Tmax in Sprague-Dawley rat at 6 mg/kg, IG measured HPLC analysis; assay type: ADME, organism-based; conditions: in vivo, po
How it was run: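 Fasted (12 h) male-unspecified Sprague-Dawley rats (250 ± 20 g), n = 6 per group. Single intragastric dose of suspension (2 mg mL−1 in Tween 80/0.9% NaCl 1.5:5 v/v). Orbital blood drawn at 0.5–48 h and plasma assayed by reversed-phase C18 HPLC-UV. One-compartment fit, weight 1.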

[23] = tested on: T-24; assay: Induction of apoptosis in human T24 cells assessed as apoptotic cells at 7.5 uM measured after 10 hrs by Annexin-V/FITC and propidium iodide staining based flow cytometry analysis; assay type: functional
How it was run: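 T24 cells in 60 mm dishes treated 10 h at 37 °C, collected, PBS-washed, resuspended in binding buffer, stained with Annexin V-FITC and PI for 15 min at room temperature in the dark. At least 1 × 10^4 events per sample by flow cytometry; apoptotic cells = early (Annexin+/PI−) plus late (Annexin+/PI+). Triplicate experiments.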

[24] = AUC (0 to 48 hrs) in Sprague-Dawley rat at 6 mg/kg, IG measured HPLC analysis; assay type: ADME, organism-based; design: time < 48 hr, dose 6 mg/kg, route ig; conditions: in vivo, po
[25] = tested on: T-24; assay: Induction of apoptosis in human T24 cells assessed as increase in Cytochrome c expression at 5 to 7.5 uM measured by Western blot analysis; assay type: functional, cell-based; conditions: dose 5-7.5 µM; how it was run: as §3
[26] = tested on: T-24; assay: Up-regulation of RIPK2 expression in human T24 cells at 7.5 to 10 uM measured after 16 hrs by Western blot analysis; assay type: functional, cell-based; conditions: dose 7.5-10 µM
[27] = tested on: T-24; assay: Down-regulation of p-RIPK1 expression in human T24 cells at 7.5 to 10 uM measured in presence of 60 uM Nec-1 after 16 hrs by Western blot analysis; assay type: functional, cell-based; conditions: dose 7.5-10 µM; how it was run: as §1
[28] = Half-life in Sprague-Dawley rat at 6 mg/kg, IG measured HPLC analysis; assay type: ADME, organism-based; conditions: in vivo, po
[29] = AUMC in Sprague-Dawley rat at 6 mg/kg, IG measured HPLC analysis; assay type: ADME, organism-based; conditions: in vivo, po
[30] = tested on: T-24; assay: Up-regulation of RIPK3 expression in human T24 cells at 7.5 to 10 uM measured after 16 hrs by Western blot analysis; assay type: functional, cell-based; conditions: dose 7.5-10 µM

Cmax [1]: 3360 ng/mL | Ka [5]: 0.107 h⁻¹ | IC50 [8]: 5.05 µM | CL/F [15]: 0.659 mL/min | Tmax [22]: 12 h | AUC(0-t) at 48 h [24]: 30800 ng·h/mL | half-life [28]: 6.56 h | AUMC [29]: 606261 hr2.ng/ml
Compound: O=C(Nc1ccc(C(F)(F)F)cc1)Nc1cccc(CNc2nccnc2Cl)c1
Activity [2]: Active | Activity [3]: Active | Activity [4]: Active | Activity [6]: Active | Activity [7]: Active | Activity [9]: Active | viability at 7.5 µM [10]: 51% | viability at 12.5 µM [11]: 24.8% | Activity [12]: Active | Activity [13]: Active | IC50 [14]: 3.55 µM | Activity [16]: Active | viability at 10 µM [17]: 38% | Activity [18]: Active | Activity [19]: Active | Activity [20]: Active | Activity [21]: Active | Activity [23]: 21.41% | Activity [25]: Active | Activity [26]: Active | Activity [27]: Active | Activity [30]: Active
